Measured values: ChEMBL document CHEMBL4028901, “Novel Antitubercular 6-Dialkylaminopyrimidine Carboxamides from Phenotypic Whole-Cell High Throughput Screening of a SoftFocus Library: Structure-Activity Relationship and Target Identification Studies” (J Med Chem, 2017)
Values after ≈ are worked out from the molar mass of the structure shown. Active and inactive are the calls of the source. The rule behind the calls is not given here.

Columns and labels:
[1] = test system: Mycobacterium tuberculosis variant bovis BCG; assay: Binding affinity to Mycobacterium bovis BCG Rv3768 using sepharose beads derivatized with 6-((3-aminopropyl)(benzyl)amino)-N-(4-(4-methylpiperazin-1-yl)phenyl)pyrimidine-4-carboxamide by LC-MS/MS based chemoproteomics assay
Procedure, shortened: (§1)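 BCG lysate (0.25 mg) pre-incubated with compound or DMSO, then bound to probe-derivatized sepharose beads (0.04 mM) for 1 h at 4 °C. Six compound concentrations used, top 30 μM with 1:4 steps. Includes vehicle duplicates and rebinding duplicates to measure depletion. Bound proteins eluted and quantified by TMT LC-MS/MS. Apparent Kd corrected for depletion by the beads.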

[2] = test system: Mycobacterium tuberculosis variant bovis BCG; assay: Binding affinity to Mycobacterium bovis BCG Rv3169 using sepharose beads derivatized with 6-((3-aminopropyl)(benzyl)amino)-N-(4-(4-methylpiperazin-1-yl)phenyl)pyrimidine-4-carboxamide by LC-MS/MS based chemoproteomics assay; procedure, shortened: as §1
[3] = test system: Mycobacterium tuberculosis; assay: Antibacterial activity against GFP-fused Mycobacterium tuberculosis H37RvMA expressing QcrB mutant grown in 7H9/GLU/ADC medium measured on day 7 and day 14 post inoculation by fluorescence plate reader assay; assay type: functional
Procedure, shortened: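 Mtb::gfp strains (H37RvMa::pMSP12GFP background), two-fold dilutions 20–0.039 µM in 7H9 with Tween-80, glycerol and ADC, or in GAST-Fe pH 6.6, at 5% final DMSO. Cultures grown to OD600 ~0.6 and diluted 1:500 (7H9) or 1:100 (GAST/Fe). […] Data normalised to rifampicin and DMSO controls; MIC90 taken from dose-response curves.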

[4] = Binding affinity to Mycobacterium bovis BCG Rv3768; set-up: species or system Mycobacterium tuberculosis variant bovis BCG; details: read-out: Kd(app)
[5] = Binding affinity to Mycobacterium bovis BCG Rv3169; set-up: species or system Mycobacterium tuberculosis variant bovis BCG; details: read-out: Kd(app)

With O=C(Nc1ccccc1)c1ccc(=O)n(Cc2ccc(F)cc2)c1 the Activity [1] was “inactive” and the Activity [2] was “inactive”.
With COc1ccc(NC(=O)c2cc(N(C)Cc3ccccc3)ncn2)cc1 the MIC99 [3] was 20 µM (≈ 6.97 µg/mL).
For CN1CCN(c2ccc(NC(=O)c3cc(N(C)Cc4ccc(C(F)(F)F)cc4)ncn3)cc2)CC1, the Activity [1] was “Active”, the Activity [2] was “Active” and the Kd [4] was 2.1 to 3.8 µM. For the same compound, the Kd [5] was 0.61 to 0.69 µM.
